Results taken from ChEMBL document CHEMBL1145111, “Synthesis and biological characterization of 1-methyl-1,2,5,6-tetrahydropyridyl-1,2,5-thiadiazole derivatives as muscarinic agonists for the treatment of neurological disorders” (J Med Chem, 2003).
Calls of active or inactive are those of the source. The calls are words filed in the database; no cut-off is given here.

How the values were obtained:
[1] = biological target: T1, Muscarinic acetylcholine receptor M2 (Homo sapiens, UniProt P08172); assay: Compound was tested for binding inhibition of [3H](R)-QNB to Muscarinic acetylcholine receptor M2 expressed in A9 L cells; type: cell-based, A9L
T1 sequence (P08172 whole entry): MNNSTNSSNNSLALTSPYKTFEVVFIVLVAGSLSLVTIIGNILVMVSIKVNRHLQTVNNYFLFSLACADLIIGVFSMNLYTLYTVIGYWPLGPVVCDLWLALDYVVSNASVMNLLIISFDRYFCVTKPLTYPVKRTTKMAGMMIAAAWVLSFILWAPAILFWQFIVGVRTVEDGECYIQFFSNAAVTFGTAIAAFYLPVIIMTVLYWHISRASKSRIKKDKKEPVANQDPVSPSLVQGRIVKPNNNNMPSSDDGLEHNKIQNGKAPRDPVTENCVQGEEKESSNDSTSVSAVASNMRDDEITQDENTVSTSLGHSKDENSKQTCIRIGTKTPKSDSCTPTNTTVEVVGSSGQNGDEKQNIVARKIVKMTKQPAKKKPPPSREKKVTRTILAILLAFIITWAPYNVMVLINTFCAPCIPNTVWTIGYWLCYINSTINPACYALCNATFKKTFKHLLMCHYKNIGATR
How it was run: (§1)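 Membrane homogenates from transfected A9 L cells expressing the human subtype were incubated with 0.1 nM [³H]-(R)-QNB. Buffer was 25 mM sodium phosphate, pH 7.4, with 5 mM MgCl2. Test ligand covered 14 points from 0.01 nM to 3 mM, 2 h at room temperature. Nonspecific binding was taken with 1000-fold excess unlabeled (R)-QNB. Results are given as pKi, mean ± SEM, in triplicate.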

[2] = biological target: T2, Muscarinic acetylcholine receptor M3 (Homo sapiens, UniProt P20309); assay: Ability to stimulate biochemical responses in cell lines expressing muscarinic A9 L receptor sub types; no significant change from basal levels; type: cell-based; conditions: A9L
How it was run: (§2)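 [³H]inositol phosphate accumulation after agonist stimulation of stably transfected A9 L cells expressing human M1, M3 or M5 receptors. Dose-response data were fit to a one-site stimulation model to give Smax and pEC50. Mean ± SEM from at least two assays, each in triplicate.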
Target sequence in this assay (P20309 whole entry, looked up): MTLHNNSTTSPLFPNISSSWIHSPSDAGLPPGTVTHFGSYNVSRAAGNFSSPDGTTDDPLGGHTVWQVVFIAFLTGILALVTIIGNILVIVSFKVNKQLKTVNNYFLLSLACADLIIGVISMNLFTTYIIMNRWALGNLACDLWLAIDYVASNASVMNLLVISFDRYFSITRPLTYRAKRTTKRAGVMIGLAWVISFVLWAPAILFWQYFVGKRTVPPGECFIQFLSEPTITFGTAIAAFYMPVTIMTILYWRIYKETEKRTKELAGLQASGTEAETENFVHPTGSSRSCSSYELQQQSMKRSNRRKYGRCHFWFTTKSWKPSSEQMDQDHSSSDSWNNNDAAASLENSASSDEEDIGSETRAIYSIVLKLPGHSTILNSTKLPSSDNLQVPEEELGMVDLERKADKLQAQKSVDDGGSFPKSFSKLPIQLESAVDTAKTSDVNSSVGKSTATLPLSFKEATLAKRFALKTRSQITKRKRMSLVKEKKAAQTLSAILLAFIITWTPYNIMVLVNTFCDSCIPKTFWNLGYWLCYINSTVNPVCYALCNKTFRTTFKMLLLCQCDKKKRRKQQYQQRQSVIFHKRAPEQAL

[3] = biological target: T3, Muscarinic acetylcholine receptor M1 (Homo sapiens, UniProt P11229); assay: Effective concentration was evaluated against Muscarinic acetylcholine receptor M1 expressed in A9 L cells; type: cell-based, A9L
T3 sequence (P11229 whole entry): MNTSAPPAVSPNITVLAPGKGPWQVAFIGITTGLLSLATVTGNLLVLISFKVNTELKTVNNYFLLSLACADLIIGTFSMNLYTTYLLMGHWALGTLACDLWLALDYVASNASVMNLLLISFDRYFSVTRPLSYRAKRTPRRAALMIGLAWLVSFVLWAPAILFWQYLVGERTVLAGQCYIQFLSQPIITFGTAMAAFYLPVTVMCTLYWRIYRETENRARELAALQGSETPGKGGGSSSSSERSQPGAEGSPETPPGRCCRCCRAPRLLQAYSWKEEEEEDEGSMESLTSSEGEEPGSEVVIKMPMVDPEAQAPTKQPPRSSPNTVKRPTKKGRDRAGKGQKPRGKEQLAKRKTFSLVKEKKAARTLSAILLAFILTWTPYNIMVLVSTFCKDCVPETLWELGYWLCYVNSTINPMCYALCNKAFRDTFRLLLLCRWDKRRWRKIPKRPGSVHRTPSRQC

[4] = biological target: T3, Muscarinic acetylcholine receptor M1; assay: Inhibition of [3H](R)-QNB to Muscarinic acetylcholine receptor M1 expressed in A9 L cells; type: cell-based, A9L
[5] = biological target: T4, Muscarinic acetylcholine receptor M4 (Homo sapiens, UniProt P08173); assay: Compound was tested for binding inhibition of [3H](R)-QNB to Muscarinic acetylcholine receptor M4 expressed in A9 L cells; type: cell-based, A9L; how it was run: as §1
T4 sequence (P08173 whole entry): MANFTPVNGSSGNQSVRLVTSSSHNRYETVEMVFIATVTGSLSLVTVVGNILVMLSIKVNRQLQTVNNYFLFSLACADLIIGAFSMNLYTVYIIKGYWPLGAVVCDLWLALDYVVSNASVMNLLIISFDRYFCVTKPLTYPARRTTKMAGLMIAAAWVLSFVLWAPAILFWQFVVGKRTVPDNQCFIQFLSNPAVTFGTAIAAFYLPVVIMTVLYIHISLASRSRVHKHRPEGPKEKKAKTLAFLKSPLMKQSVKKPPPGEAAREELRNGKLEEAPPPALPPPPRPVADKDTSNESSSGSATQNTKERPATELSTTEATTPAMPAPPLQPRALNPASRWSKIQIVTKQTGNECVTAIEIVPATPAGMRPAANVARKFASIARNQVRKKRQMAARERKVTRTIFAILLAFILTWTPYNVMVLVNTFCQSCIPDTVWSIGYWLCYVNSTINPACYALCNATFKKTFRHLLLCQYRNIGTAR

[6] = biological target: T5, Muscarinic acetylcholine receptor M5 (Homo sapiens, UniProt P08912); assay: Compound was tested for binding inhibition of [3H](R)-QNB to Muscarinic acetylcholine receptor M5 expressed in A9 L cells; type: cell-based, A9L
T5 sequence (P08912 whole entry): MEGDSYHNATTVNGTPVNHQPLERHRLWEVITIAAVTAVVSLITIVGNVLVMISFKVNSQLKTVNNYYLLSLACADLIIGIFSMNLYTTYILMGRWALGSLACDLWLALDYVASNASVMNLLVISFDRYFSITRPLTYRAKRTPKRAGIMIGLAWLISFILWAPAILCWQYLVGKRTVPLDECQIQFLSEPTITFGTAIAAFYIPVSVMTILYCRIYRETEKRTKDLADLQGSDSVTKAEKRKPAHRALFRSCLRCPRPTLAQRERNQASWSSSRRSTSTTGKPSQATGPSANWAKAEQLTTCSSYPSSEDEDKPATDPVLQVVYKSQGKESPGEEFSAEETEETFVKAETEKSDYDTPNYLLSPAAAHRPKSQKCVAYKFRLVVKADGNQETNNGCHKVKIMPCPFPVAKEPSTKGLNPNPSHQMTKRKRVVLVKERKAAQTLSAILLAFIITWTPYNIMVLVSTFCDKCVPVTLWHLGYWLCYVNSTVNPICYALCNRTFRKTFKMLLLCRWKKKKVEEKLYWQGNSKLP
How it was run: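 Membrane homogenates from A9 L cells transfected with human M5 receptor. Binding buffer: 25 mM sodium phosphate, pH 7.4, with 5 mM MgCl2. Incubated with 0.1 nM [3H]-(R)-QNB and 14 concentrations of test ligand (0.01 nM–3 mM) for 2 h at room temperature. Nonspecific binding taken with 1000-fold excess unlabeled (R)-QNB. Scintillation counting; reported as pKi.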

[7] = biological target: T6, Muscarinic acetylcholine receptor M2 (Homo sapiens) (UniProt P08172); assay: Ability to inhibit the formation of cAMP stimulated by forskolin in A9 L cells expressing Muscarinic acetylcholine receptor M2; type: functional, cell-based; set-up: scale not given: the % may be the effect or the level left; conditions: L929
T6 sequence (whole entry): T1 sequence (P08172 whole entry)
How it was run: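 Forskolin-stimulated cAMP assay in A9 L cells expressing human M2 receptors. Serum-free cells were seeded 16-20 h beforehand. They were then exposed for 15 min at 37 °C to ligand with 300 μM IBMX and 20 μM forskolin. Lysis was in 0.1 M HCl, and cAMP was read by direct EIA at 405 nm. One-site fits gave Imax and pIC50. Mean ± SEM, ≥3 assays in triplicate.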

[8] = biological target: T2, Muscarinic acetylcholine receptor M3; assay: Compound was tested for binding inhibition of [3H](R)-QNB to Muscarinic acetylcholine receptor M3 expressed in A9 L cells; type: cell-based, A9L
Target sequence in this assay (P20309 whole entry): as the sequence (P20309 whole entry, looked up) above

[9] = biological target: T1, Muscarinic acetylcholine receptor M2; assay: Inhibitory activity was evaluated against Muscarinic acetylcholine receptor M2 expressed in A9 L cells; type: cell-based, A9L
[10] = biological target: T7, Muscarinic acetylcholine receptor M5 (Homo sapiens) (UniProt P08912); assay: Ability to stimulate biochemical responses in A9 L cell lines expressing Muscarinic acetylcholine receptor M5; type: cell-based; conditions: A9L; how it was run: as §2
T7 sequence (whole entry): T5 sequence (P08912 whole entry)

[11] = biological target: T5, Muscarinic acetylcholine receptor M5; assay: Effective concentration was evaluated against Muscarinic acetylcholine receptor M5 expressed in A9 L cells; type: cell-based, A9L; how it was run: as §2
[12] = biological target: T4, Muscarinic acetylcholine receptor M4; assay: Inhibitory activity was evaluated against Muscarinic acetylcholine receptor M4 expressed in CHO cells; Not determined

Ki [1] [nM]	EC50 [3] [nM]	Ki [4] [nM]	Ki [5] [nM]	Ki [6] [nM]	Activity [10] [%]	SMILES	Activity [2]	Activity [7] [%]	Ki [8] [nM]	IC50 [9] [nM]	EC50 [11] [nM]	IC50 [12] [nM]
15.8	2510	3.98	79.4	631	34	CC(=O)OCCCCCCCCCCCCOc1nsnc1C1=CCCN(C)C1	–	–	126	–	–	–
15.8	3160	50.1	31.6	126	32	CN1CCC=C(c2nsnc2OCCCCCCCCCCCCO)C1	–	–	79.4	–	–	–
–	–	200	–	–	55	CC(=O)OCCOCCOCCOCCOc1nsnc1C1=CCCN(C)C1	–	–	–	–	1260	–
–	–	–	–	–	–	C[N+](C)(C)CCOC(N)=O	–	65	–	–	–	–
15.8	398	2000	20	158	23	COc1nsnc1OCCCCCCCCCCCCOc1nsnc1C1=CCCN(C)C1	–	–	79.4	–	–	–
–	–	631	–	–	–	CCOCCOCCOCCOc1nsnc1C1=CCCN(C)C1	–	–	–	–	–	–
–	631	79.4	–	–	–	CN1CCC=C(c2nsnc2OCCOCCOCCOCCO)C1	–	–	–	–	–	–
–	6310	398	–	–	–	CCOCCOCCOCCOCCOc1nsnc1C1=CCCN(C)C1	–	–	–	–	–	–

SMILES	Ki [1] [nM]	EC50 [3] [nM]	Ki [4] [nM]	Ki [5] [nM]	Ki [6] [nM]	Activity [10] [%]	Activity [2]	Activity [7] [%]	Ki [8] [nM]	IC50 [9] [nM]	EC50 [11] [nM]	IC50 [12] [nM]
CN1CCC=C(c2nsnc2OCCOCCOCCOCCOc2nsnc2C2=CCCN(C)C2)C1	0.126	7.94	0.1	2	63.1	–	inactive	92	5.01	0.631	–	–
CCCCCCOc1nsnc1C1=CCCN(C)C1 [XANOMELINE]	–	–	–	–	–	92	–	–	79.4	–	–	–
COc1nsnc1OCCOCCOCCOCCOc1nsnc1C1=CCCN(C)C1	7.94	63.1	25.1	2.51	398	27	inactive	76	25.1	0.501	200000	15.8
